Assay results published in ChEMBL document CHEMBL1926610, “Design and synthesis of pyridone inhibitors of non-nucleoside reverse transcriptase” (Bioorg Med Chem Lett, 2011).

Experiments:
[1] = tested on: Human immunodeficiency virus; test: Antiviral activity against Human immunodeficiency virus expressing wild type RT infected in human MT4 cells by p24 antigen assay in the presence of 10% FBS; assay type: functional; conditions: Human immunodeficiency virus 1, MT4; read-out: CIC95
In short: (§1)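 CIC95 = concentration at which spread of virus is inhibited by >95% in MT-4 human T-lymphoid cells in RPMI 1640 medium containing either 10% FBS or 50% normal human serum (to assess protein binding). Geometric mean of at least 2 determinations.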

[2] = Plasma clearance in Sprague-Dawley rat at 10 mg/kg, po and 2 mg/kg, iv; assay type: ADME, organism-based
In short: (§2)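 Sprague Dawley rats given iv dose 2 mpk as a DMSO solution via indwelling jugular vein cannula, and p.o. dose 10 mpk as aqueous methylcellulose (methocel) suspension. Plasma levels by LC-MS; absolute oral bioavailability from comparison of mean plasma AUC. Average of at least 2 rats.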

[3] = tested on: Human immunodeficiency virus; test: Antiviral activity against Human immunodeficiency virus expressing RT K103N/Y181C double mutant infected in human MT4 cells by p24 antigen assay in the presence of 10% FBS; assay type: functional; conditions: Human immunodeficiency virus 1, MT4; read-out: CIC95
In short: (§3)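 Spread assay in MT-4 human T-lymphoid cells in RPMI 1640 with 10% FBS. CIC95 is the concentration inhibiting viral spread by >95%, reported as the geometric mean of at least 2 determinations. Cytotoxicity was checked up to 8.3 μM.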

Rattus norvegicus = test: Dose normalized AUC in Sprague-Dawley rat at 10 mg/kg, po; assay type: ADME, organism-based; design: dose 10 mg/kg, route oral; conditions: in vivo; in short: as §2
[4] = tested on: Human immunodeficiency virus; test: Antiviral activity against Human immunodeficiency virus expressing wild type RT infected in human MT4 cells by p24 antigen assay in the presence of 50% normal human serum; assay type: functional; conditions: Human immunodeficiency virus 1, MT4; read-out: CIC95; in short: as §1
[5] = tested on: Human immunodeficiency virus; test: Antiviral activity against Human immunodeficiency virus expressing RT K103N mutant infected in human MT4 cells by p24 antigen assay in the presence of 10% FBS; assay type: functional; conditions: Human immunodeficiency virus 1, MT4; read-out: CIC95; in short: as §3
[6] = biological target: Human immunodeficiency virus type 1 reverse transcriptase (Human immunodeficiency virus 1, UniProt Q72547, Y181C); test: Inhibition of Human immunodeficiency virus reverse transcriptase Y181C mutant by SPA assay
In short: (§4)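 Scintillation proximity assay (SPA) of mutant RT enzyme inhibition. Values are geometric means of at least two determinations.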

[7] = Half life in Sprague-Dawley rat at 10 mg/kg, po and 2 mg/kg, iv; assay type: ADME, organism-based; conditions: in vivo; in short: as §2
[8] = Volume of distribution in Sprague-Dawley rat at 10 mg/kg, po and 2 mg/kg, iv; assay type: ADME, organism-based; conditions: in vivo; in short: as §2
[9] = tested on: Human immunodeficiency virus; test: Antiviral activity against Human immunodeficiency virus expressing RT Y181C mutant infected in human MT4 cells by p24 antigen assay in the presence of 10% FBS; assay type: functional; conditions: Human immunodeficiency virus 1, MT4; read-out: CIC95; in short: as §3
[10] = biological target: Human immunodeficiency virus type 1 reverse transcriptase (Human immunodeficiency virus 1, UniProt Q72547, K103N); test: Inhibition of Human immunodeficiency virus reverse transcriptase K103N mutant by SPA assay; in short: as §4
MT4 [11] = test: Cytotoxicity against human MT4 cells up to 8.3 uM; assay type: cell-based
In short: (§5)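 Cytotoxicity in MT-4 human T-lymphoid cells run alongside the cell culture antiviral assay (RPMI 1640, 10% FBS or 50% NHS), tested up to the assay upper limit of 8.3 μM.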

[12] = Inhibition of Human immunodeficiency virus wild type reverse transcriptase by SPA assay
In short: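 Wild-type HIV RT enzyme inhibition measured in a standard SPA assay. Values are geometric mean of at least two determinations.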

[13] = Oral bioavailability in Sprague-Dawley rat at 10 mg/kg; assay type: ADME, organism-based; conditions: in vivo; in short: as §2
MT4 [14] = test: Cytotoxicity against human MT4 cells; assay type: cell-based; in short: as §5
[15] = tested on: Human immunodeficiency virus; test: Antiviral activity against Human immunodeficiency virus expressing RT K103N mutant infected in human MT4 cells by p24 antigen assay in the presence of 50% normal human serum; assay type: functional; conditions: Human immunodeficiency virus 1, MT4; read-out: CIC95
In short: (§6)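 MT-4 human T-lymphoid cells were kept in RPMI 1640 containing 50% normal human serum to assess protein binding. Readout is CIC95, the concentration blocking >95% of virus spread. Values are geometric means of at least 2 determinations.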

[16] = Plasma protein binding in human; assay type: ADME, cell-free; conditions: read-out: PPB (converted)
[17] = tested on: Human immunodeficiency virus; test: Antiviral activity against Human immunodeficiency virus expressing RT K103N/Y181C double mutant infected in human MT4 cells by p24 antigen assay in the presence of 50% normal human serum; assay type: functional; conditions: Human immunodeficiency virus 1, MT4; read-out: CIC95; in short: as §6
[18] = tested on: Human immunodeficiency virus; test: Antiviral activity against Human immunodeficiency virus expressing RT Y181C mutant infected in human MT4 cells by p24 antigen assay in the presence of 50% normal human serum; assay type: functional; conditions: Human immunodeficiency virus 1, MT4; read-out: CIC95; in short: as §6
[19] = tested on: Human immunodeficiency virus; test: Antiviral activity against Human immunodeficiency virus expressing RT K103N/Y181C double mutant infected in human MT4 cells by p24 antigen assay in the presence of 10% FBS relative to MK-4965; assay type: functional
[20] = tested on: Human immunodeficiency virus; test: Antiviral activity against Human immunodeficiency virus expressing wild type RT infected in human MT4 cells by p24 antigen assay in the presence of 50% normal human serum relative to UK-453061; assay type: functional
[21] = tested on: Human immunodeficiency virus; test: Antiviral activity against Human immunodeficiency virus expressing wild type RT infected in human MT4 cells by p24 antigen assay in the presence of 50% normal human serum relative to MK-4965; assay type: functional
[22] = tested on: Human immunodeficiency virus; test: Antiviral activity against Human immunodeficiency virus expressing wild type RT infected in human MT4 cells by p24 antigen assay in the presence of 50% normal human serum relative to TMC-278; assay type: functional
[23] = Plasma clearance in Sprague-Dawley rat at 1 mg/kg, iv; assay type: ADME, organism-based; design: dose 1 mg/kg, route intravenous
In short: (§7)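 Sprague Dawley rats dosed iv at 1 mpk in DMSO via indwelling jugular vein cannula, no oral arm. Plasma concentrations by LC-MS.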

[24] = Volume of distribution in Sprague-Dawley rat at 1 mg/kg, iv; assay type: ADME, organism-based; design: dose 1 mg/kg, route intravenous; conditions: in vivo; in short: as §7
[25] = Half life in Sprague-Dawley rat at 1 mg/kg, iv; assay type: ADME, organism-based; design: dose 1 mg/kg, route intravenous; conditions: in vivo; in short: as §7

Compound | IC95 [1] [nM] | clearance [2] [mL/min/kg] | IC95 [3] [nM] | AUC/dose (Rattus norvegicus) [µM·h] | IC95 [4] [nM] | IC95 [5] [nM] | Ki [6] [nM] | half-life [7] [h] | Vd [8] [L/kg] | IC95 [9] [nM] | Ki [10] [nM] | Activity (MT4 [11]) | Ki [12] [nM] | bioavailability [13] [%] | Activity (MT4 [14]) | IC95 [15] [nM] | fraction unbound [16] | IC95 [17] [nM] | IC95 [18] [nM] | also measured
N#Cc1cc(Cl)cc(Oc2c(Cl)ccn(Cc3n[nH]c4nc(N)ccc34)c2=O)c1 | 1.9 | 12 | 30 | 0.15 | 11 | 7.1 | 1.8 | 1.4 | 0.8 | 63 | 2.1 | Non-toxic | 1.3 | 6 | – | – | – | – | – | –
CCc1nn(CCO)c(CC)c1Oc1cc(C#N)cc(C#N)c1 [LERSIVIRINE] | – | – | – | – | 40 | – | – | – | – | – | – | – | – | – | Non-toxic | 70 | 0.49 | 100 | 68 | –
Cc1ccn(Cc2n[nH]c3ncccc23)c(=O)c1Oc1cc(Cl)cc(C#N)c1 | 3.6 | 11 | 31 | 0.31 | 12 | 10 | 3.1 | – | 3.7 | – | 3.7 | Non-toxic | 2.5 | 8.5 | – | – | – | – | – | –
Cc1cc(/C=C/C#N)cc(C)c1Nc1ccnc(Nc2ccc(C#N)cc2)n1 [RILPIVIRINE] | – | – | – | – | 36 | – | – | – | – | – | – | – | – | – | Non-toxic | 46 | 0.003 | 311 | 104 | –
N#Cc1cc(Cl)cc(Oc2c(Cl)c(Cl)cn(Cc3n[nH]c4ncccc34)c2=O)c1 | 4.6 | 27 | 31 | 0 | 15 | 11 | 1.3 | 19 | 27 | 15 | 1.6 | Non-toxic | 1 | 0 | – | – | – | – | – | –
N#Cc1cc(Cl)cc(Oc2c(Cl)ccn(Cc3n[nH]c4ncccc34)c2=O)c1 | 2.4 | 12 | 7 | 1.6 | 7.7 | 2.9 | 1 | 4 | 2 | 7.8 | 1.5 | Non-toxic | 0.77 | 57 | Non-toxic | 12 | 0.033 | 69 | 20 | fold change (FC) [19]: 10; fold change (FC) [20]: 4; fold change (FC) [21]: 4; fold change (FC) [22]: 4
Cc1ccn(CCc2n[nH]c3ncccc23)c(=O)c1Oc1cc(Cl)cc(C#N)c1 | 248 | – | – | – | 611 | 447 | 51 | – | – | – | 58 | Non-toxic | 25 | – | – | – | – | – | – | clearance [23]: 31 mL/min/kg; Vd [24]: 0.6 L/kg; half-life [25]: 0.75 h
N#Cc1cc(Cl)cc(Oc2cc(OCc3n[nH]c4nc(N)ccc34)ccc2Cl)c1 | 5 | – | 73 | – | 26 | 12 | – | – | – | 27 | – | Non-toxic | 0.2 | – | Non-toxic | 54 | 0.035 | 589 | 175 | –
N#Cc1cc(Cl)cc(Oc2cc(Cc3n[nH]c4ncccc34)ccc2Cl)c1 | 22 | – | – | – | – | 211 | 0.51 | – | – | – | 0.48 | – | 0.24 | – | – | – | – | – | – | –
